{"source": "paper PMC2965777", "about": "(Biochemistry, 2010)", "key": {"[1]": {"experiment": "Sedimentation equilibrium analytical ultracentrifugation of 5QMe2 alone", "type": "physicochemical", "procedure,_shortened": "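Equilibrium sedimentation of inhibitor alone at 100 µM, 500 µM and 1 mM in 10 mM sodium phosphate, pH 7.40, at 20 °C, in six-sector cells with hourly scans. Rotor speed ran 3000 rpm (1 scan), 36,000 (16), 48,000 (13) and 60,000 rpm (19). A280 was used (A230 for 100 µM). Molecular weight came from global analysis of the three concentrations at each speed.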"}, "[2]": {"system": "YAQ12A", "experiment": "Electron microscopy of YAQ12A fibrillation products", "type": "biochemical", "conditions": "100 μM YAQ12A with 500 μM 5QMe2, 40 h, 37 °C", "procedure,_shortened": "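Aggregation products imaged by electron microscopy after incubating monomeric peptide in 10 mM sodium phosphate, pH 7.40, for 40 h at 37 °C, with or without inhibitor. Micrographs were recorded at 15,000 or 39,000× magnification, plus 1.4× from the CCD camera.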"}, "[3]": {"experiment": "Size exclusion chromatography, apparent molecular weight", "type": "physicochemical", "conditions": "Superdex Peptide 10/300; 10 mM sodium phosphate, 10 mM NaCl, pH 7.40; 0.5 mL/min; 100 μM YAQ12A, 170 μM 5QMe2; 230 nm"}, "[4]": {"system": "YAQ12A", "experiment": "Sedimentation assay of YAQ12A aggregation", "type": "biochemical", "procedure,_shortened": "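Disaggregated peptide was diluted to 100 µM in 10 mM sodium phosphate, pH 7.40, and held at 37 °C without agitation, with or without inhibitor added as lyophilized aliquots. After 98,000 × g for 1 h at 22 °C, 100 µL of the top third went onto analytical C18 RP-HPLC (A220, isocratic water:acetonitrile:TFA 87.5:12.5:0.1). Monomer was quantified from peak area against a standard curve; mean ± S.D. of three replicates.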"}}, "data": [{"substance": "Anth-K-Q-Q(Me2)-Q-Q(Me2)-Q-CONH2 [5QMe2]", "values": [{"measurement": "association state of the inhibitor alone", "setting": "[1]; 100, 500 and 1000 μM, three rotor speeds", "result": "monomeric"}, {"measurement": "molecular weight of 5QMe2 alone, three concentrations analysed globally", "setting": "[1]; rotor speed 36,000 rpm", "result": 988.5}, {"measurement": "molecular weight of 5QMe2 alone, three concentrations analysed globally", "setting": "[1]; rotor speed 48,000 rpm", "result": 1000.0}, {"measurement": "molecular weight of 5QMe2 alone, three concentrations analysed globally", "setting": "[1]; rotor speed 60,000 rpm", "result": 980.1}, {"measurement": "fibril formation of YAQ12A by electron microscopy", "setting": "[2]", "result": "abrogates fibril formation"}, {"measurement": "MW^app by size exclusion chromatography", "setting": "[3]", "result": "~ 1176.0"}, {"measurement": "time after which more rapid loss of soluble YAQ12A follows the lag period", "setting": "[4]; 100 μM YAQ12A with 100 μM 5QMe2, time course, 37 °C", "result": "~ 70 h"}, {"measurement": "aggregation of YAQ12A over the time course", "setting": "[4]; 100 μM YAQ12A with 1 mM 5QMe2, time course to 110 h, 37 °C", "result": "no aggregation was observed for the entire time period"}, {"measurement": "reversal of YAQ12A aggregation", "setting": "[4]; 1 mM 5QMe2 added to 100 μM YAQ12A after 10 or 20 h of aggregation", "result": "did not reverse aggregation"}]}]}
